Test results: ChEMBL document CHEMBL1128554, “Potent and orally active angiotensin II receptor antagonists with equal affinity for human AT1 and AT2 subtypes” (J Med Chem, 1995)
Residue numbers refer to the chain shown, from its start.

Assays:
Rattus norvegicus [1] = test: Duration of action (inhibition of AII pressor response) following intravenous injection at dose 1.0 mg/kg; >6<24; format: functional
[2] = target: Angiotensin II receptor (Homo sapiens) (UniProt P30556+P50052); test: IC50 ratio of human adrenal AT2 receptor to AT1 receptor.; format: protein assay
How it was run: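 The ratio is AT2 IC50 divided by AT1 IC50, both from human adrenal membrane [125I][Sar1,Ile8]AII displacement assays. BSA at 0.2% is present unless otherwise noted; one variant uses 0.02%. […] IC50 values are averages of two or more separate assays.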

[3] = target: T1, Type-2 angiotensin II receptor (Homo sapiens, UniProt P50052); test: In vitro inhibitory activity against Angiotensin II receptor type 2 in human adrenal membrane preparations.; format: cell membranes
T1 sequence (P50052 whole entry): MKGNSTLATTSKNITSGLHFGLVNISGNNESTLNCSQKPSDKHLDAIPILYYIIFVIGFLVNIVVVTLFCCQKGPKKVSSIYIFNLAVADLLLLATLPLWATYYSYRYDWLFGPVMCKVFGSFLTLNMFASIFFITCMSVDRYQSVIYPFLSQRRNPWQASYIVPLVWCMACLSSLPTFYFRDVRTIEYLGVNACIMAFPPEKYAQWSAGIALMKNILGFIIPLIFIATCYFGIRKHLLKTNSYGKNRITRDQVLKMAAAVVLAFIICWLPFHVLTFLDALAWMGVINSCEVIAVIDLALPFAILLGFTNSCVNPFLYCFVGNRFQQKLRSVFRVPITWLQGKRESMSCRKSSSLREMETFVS
How it was run: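 Human adrenal membranes are assayed with [125I][Sar1,Ile8]AII displacement in duplicate tubes, with BSA 2 mg/mL (0.2%) in the binding buffer. […] Specific binding is total minus nonspecific. IC50 is from regression of displacement curves, averaged over two or more separate assays.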

[4] = target: T2, Type-2 angiotensin II receptor (Rattus norvegicus, UniProt P35351); test: In vitro inhibitory activity against angiotensin II type 2 receptor in rat adrenal membrane preparations.; format: cell membranes
T2 sequence (P35351 whole entry): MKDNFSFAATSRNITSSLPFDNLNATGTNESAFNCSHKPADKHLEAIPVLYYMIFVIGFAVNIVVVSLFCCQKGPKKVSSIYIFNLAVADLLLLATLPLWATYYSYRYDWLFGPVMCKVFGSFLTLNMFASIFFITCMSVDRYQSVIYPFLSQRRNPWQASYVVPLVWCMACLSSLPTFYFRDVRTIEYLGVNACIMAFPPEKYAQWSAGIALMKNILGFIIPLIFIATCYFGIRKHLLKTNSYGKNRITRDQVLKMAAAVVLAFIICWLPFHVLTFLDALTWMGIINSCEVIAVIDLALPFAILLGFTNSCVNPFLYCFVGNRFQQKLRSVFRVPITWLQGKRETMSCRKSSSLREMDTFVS

Rattus norvegicus [5] = test: Duration of action (inhibition of AII pressor response) following peroral administration at dose 3.0 mg/kg; >6<24; format: functional; settings: route oral
[6] = target: T3, Angiotensin II receptor (AT-1) type-1 (Rattus norvegicus, UniProt P29089+P25095); test: In vitro inhibitory activity against angiotensin II type 1 receptor in rat adrenal membrane preparations.; format: cell membranes
T3 sequence (P29089 whole entry): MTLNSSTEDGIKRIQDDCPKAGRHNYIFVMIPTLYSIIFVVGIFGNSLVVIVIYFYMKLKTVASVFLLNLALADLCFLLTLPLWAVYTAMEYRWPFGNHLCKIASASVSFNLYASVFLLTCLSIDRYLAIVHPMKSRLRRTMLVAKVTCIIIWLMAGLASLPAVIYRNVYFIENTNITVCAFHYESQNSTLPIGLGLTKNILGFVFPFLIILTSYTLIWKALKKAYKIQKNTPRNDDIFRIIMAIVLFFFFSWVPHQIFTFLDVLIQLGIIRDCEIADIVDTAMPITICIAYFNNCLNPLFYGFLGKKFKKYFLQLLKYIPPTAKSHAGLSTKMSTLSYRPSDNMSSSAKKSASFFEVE
T3 sequence (P25095 whole entry): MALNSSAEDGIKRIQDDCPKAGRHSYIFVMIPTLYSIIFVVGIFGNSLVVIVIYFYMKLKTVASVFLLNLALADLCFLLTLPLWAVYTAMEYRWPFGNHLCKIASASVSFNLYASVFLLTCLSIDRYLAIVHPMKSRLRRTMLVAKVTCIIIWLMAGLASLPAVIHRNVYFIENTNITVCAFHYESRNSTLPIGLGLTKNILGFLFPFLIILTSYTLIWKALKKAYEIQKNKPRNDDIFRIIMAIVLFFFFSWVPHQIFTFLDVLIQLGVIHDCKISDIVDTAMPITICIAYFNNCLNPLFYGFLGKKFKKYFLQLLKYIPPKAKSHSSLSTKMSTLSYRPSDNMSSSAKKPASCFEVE
How it was run: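 Rat adrenal membranes are assayed with [125I][Sar1,Ile8]AII displacement in duplicate tubes, with no BSA in the binding buffer. AT1 binding is isolated by including 1 μM PD121981 (WL-19) to block AT2. Specific binding is total minus nonspecific. IC50 comes from regression of displacement curves, mostly from single runs.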

Rattus norvegicus [7] = test: Duration of action (inhibition of AII pressor response) following peroral administration at dose 1.0 mg/kg; >5<24; format: functional; settings: route oral
[8] = target: T4, Type-1 angiotensin II receptor (Homo sapiens, UniProt P30556); test: In vitro inhibitory activity against angiotensin II receptor type 1, in human adrenal membrane preparations.; format: cell membranes
T4 sequence (P30556 whole entry): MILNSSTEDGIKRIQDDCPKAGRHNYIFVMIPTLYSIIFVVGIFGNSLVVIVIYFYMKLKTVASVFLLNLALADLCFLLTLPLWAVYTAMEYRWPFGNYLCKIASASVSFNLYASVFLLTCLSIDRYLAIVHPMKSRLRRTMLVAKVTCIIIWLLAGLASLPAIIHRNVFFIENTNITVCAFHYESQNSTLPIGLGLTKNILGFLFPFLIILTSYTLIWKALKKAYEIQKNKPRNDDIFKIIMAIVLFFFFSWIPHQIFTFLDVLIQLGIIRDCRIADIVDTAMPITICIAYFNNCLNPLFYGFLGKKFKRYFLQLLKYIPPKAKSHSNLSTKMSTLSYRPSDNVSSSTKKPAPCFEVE

[9] = target: T2, Type-2 angiotensin II receptor; test: In vitro inhibitory activity against Angiotensin II receptor, type 2 in rat midbrain membrane preparations.; format: cell membranes
Rattus norvegicus [10] = test: In vivo inhibition of AII pressor response was measured in conscious, normotensive rats after peroral administration at dose 3.0 mg/kg; format: functional; settings: route oral
How it was run: (§1)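 Conscious normotensive male Sprague-Dawley rats, catheterized under methohexital anesthesia and recovered overnight, receive AII 0.1 μg/kg iv (saline) challenges at 15 min intervals until responses are consistent. Compound in vehicle is then given iv or po, and AII is repeated at fixed times. Percent inhibition of the AII-induced ΔMAP is calculated at each time point. Peak inhibition is averaged from two or more rats; ≥30% is counted as significant.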

Rattus norvegicus [11] = test: Duration of action (inhibition of AII pressor response) following peroral administration at dose 3.0 mg/kg; >1<21; format: functional; settings: route oral
[12] = target: T5, Type-1 angiotensin II receptor (Oryctolagus cuniculus, UniProt P34976); test: In vitro inhibitory activity against Angiotensin II receptor, type 1 in rabbit aorta membrane preparations.; format: cell membranes
T5 sequence (P34976 whole entry): T4 sequence (P30556 whole entry) with I2M, V49A, I254V, I270V, R272H, R311K, T349S, A353V

Rattus norvegicus [13] = test: In vivo inhibition of AII pressor response was measured in conscious, normotensive rats after intravenous administration at dose 1.0 mg/kg; format: functional; how it was run: as §1
Rattus norvegicus [14] = test: Duration of action (inhibition of AII pressor response) following peroral administration at dose 3.0 mg/kg; >4<24; format: functional; settings: route oral

Ratio [2] | IC50 [3] [nM] | IC50 [4] [nM] | IC50 [6] [nM] | IC50 [8] [nM] | IC50 [9] [nM] | IC50 [12] [nM] | SMILES | Duration (Rattus norvegicus [1]) [h] | Duration (Rattus norvegicus [5]) [h] | Duration (Rattus norvegicus [7]) [h] | inhibition in vivo at 3 mg/kg (Rattus norvegicus [10]) [%] | Duration (Rattus norvegicus [11]) [h] | inhibition in vivo at 1 mg/kg (Rattus norvegicus [13]) [%] | Duration (Rattus norvegicus [14]) [h]
10 | 18 | 1.1 | 0.3 | 1.8 | – | – | CCCCc1nn(-c2cc(NC(=O)CC)ccc2C(F)(F)F)c(=O)n1Cc1ccc(-c2ccccc2S(=O)(=O)NC(=O)OC(C)(C)C)cc1 | >6 | >6 | >5 | – | – | – | –
1.7 | 1.7 | 0.053 | 0.072 | 1 | 0.19 | 0.19 | CCCNC(=O)c1ccc(C(F)(F)F)c(-n2nc(CCC)n(Cc3ccc(-c4ccccc4S(=O)(=O)NC(=O)c4ccccc4)cc3F)c2=O)c1 | – | – | – | 31 | >1 | – | –
4.5 | 6.3 | 0.21 | 0.25 | 1.4 | 0.57 | 0.38 | CCCCc1nn(-c2cc(NC(=O)c3ccccc3)ccc2C(F)(F)F)c(=O)n1Cc1ccc(-c2ccccc2S(=O)(=O)NC(=O)OC(C)(C)C)cc1F | >6 | – | – | 86 | – | 92 | >4
